Calls of active or inactive are those of the source.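 Rule for the calls: active = signal drop whose fitted AC50 is at most twice the top valid dose for that sample; inconclusive = flat fit with a moderate drop, or a poor fit; inactive = the rest.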
Columns and labels:
[1] = SR-BI-independent HDL uptake inhibition, parental line – CHO ldlA7 parental cells, fluorescence, dry powder, counter-screen for SR-BI HDL uptake inhibitor project, dose response (AID 588825); settings: CHO ldlA7 parental cells, DiI-HDL uptake fluorescence, 3 h
Method in brief: (§1)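 Material: Parental CHO ldlA7 cells lacking LDL receptor, no mSR-BI overexpression | Medium: HEPES-buffered Ham's F12 containing fatty-acid-free BSA | Also added: DiI-labelled HDL at 10 µg/mL final | Dosing: Compounds delivered into wells by pin transfer | Incubation: 3 h exposure at 37 °C | Detection: Bottom-read fluorescence, 550 nm ex, 595 nm em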

[2] = system: CHO ldlA7 parental cells, DiI-HDL uptake fluorescence, 3 h; assay: as above
Method in brief: as §1

| SMILES | activity change, negative = inhibition ([1]; at 35 µM (top of the series)) | further results |
| --- | --- | --- |
| CC(=O)N1CCc2cc(-c3nc(NC(=O)c4cccc(OC(F)(F)F)c4)sc3C)ccc21 | 0.208% (inactive) | – |
| CC1CCC/C=C/C2CC(O)CC2C(O)/C=C\C(=O)O1 (configuration not stated) | -6.83% (inactive) | – |
| COc1cc(OC)cc(C(=O)Nc2nc(-c3ccc4c(c3)CCN4C(=O)OC(C)(C)C)cs2)c1 | 1.78% (inactive) | – |
| CC(C)(Sc1cc(C(C)(C)C)c(O)c(C(C)(C)C)c1)Sc1cc(C(C)(C)C)c(O)c(C(C)(C)C)c1 | -1.71% (inactive) | – |
| COc1ccc(-c2cc(CC(=O)N(C3CCCCC3)C(C)C(=O)NC3CCCC3)no2)cc1OC (configuration not stated) | 3.44% (inactive) | – |
| C[C@H](C(=O)NC1CCCC1)N(C(=O)Cn1nnc(-c2ccc3c(c2)OCO3)n1)C1CCCCC1 | 0.283% (inactive) | – |
| CCNC(=O)N1CCc2cc(-c3csc(NC(=O)c4cc(OC)cc(OC)c4)n3)ccc21 | -0.713% (inactive) | – |
| COCC(=O)N1CCc2cc(-c3csc(NC(=O)c4cc(OC)cc(OC)c4)n3)ccc21 | 1.62% (inactive) | – |
| CCC(=O)N1CCc2cc(-c3csc(NC(=O)c4cccc(OC)c4)n3)ccc21 | 14.2% (inactive) | – |
| CCC(=O)N1CC(C)(C)c2cc(-c3csc(NC(=O)c4cc(OC)cc(OC)c4)n3)ccc21 | -2.41% (inactive) | – |
| COc1cc(OC)cc(C(=O)Nc2nc(-c3ccc4c(c3)CCN4C(=O)CN(C)C)cs2)c1 | 3.12% (inactive) | – |
| CCC(=O)N1CCc2cc(-c3csc(NC(=O)c4ccc(F)c(OC)c4)n3)ccc21 | 7.73% (inactive) | – |
| COc1c(NC(=O)C(=O)c2ccc(OCCN3CCOCC3)c3ccccc23)cc(C(C)(C)C)cc1NS(C)(=O)=O | 8% (inactive) | – |
| C[C@@H]1CN([C@@H](C)CO)C(=O)Cc2cc(NC(=O)Nc3ccc(C(F)(F)F)cc3)ccc2O[C@@H]1CN(C)S(=O)(=O)c1ccc(Cl)cc1 | – | activity change, negative = inhibition ([1]; at 30 µM (top of the series)): 19.1% (inactive) |
| CCCCCCC1CCC/C1=N\NC(N)=S (configuration not stated) | – | AC50 [2]: > 70 µM (inactive) |
| C[C@@H]1CN([C@H](C)CO)C(=O)c2cc(NC(=O)Cc3cn(C)c4ccccc34)ccc2O[C@H]1CN(C)S(=O)(=O)c1ccc(Cl)cc1 | 5.56% (inactive) | – |
| Cc1ccc2oc(-c3cccc(NC(=O)c4cc(-n5cnnc5)ccc4Cl)c3)nc2c1 | -1.07% (inactive) | – |
